In the library only some 4% were active in any assay of this set; here they are far more common.
SIRT5 inh – blocks human SIRT5 desuccinylation of peptide; Q9NXA8; Purified SirT5, succinyl-peptide AMC, trypsin-coupled fluorescence; inhibition, % at 15 µM; 1.1% of 330,000 active; AID 652115; in the data active = inhibition above about 15%
Statin myotox sup – protects C2C12 myotubes from simvastatin toxicity; ATP luminescence, 48 h; scaled: DMSO 0, geranylgeraniol control 100; rescue of ATP level, % at 7.49 µM; 0.78% of 330,000 active; AID 602340;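 active = mean ATP rescue above about 67%, or every replicate alone reaching that limit, limit read from the data, passing the limit was not always enough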;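 note: myotubes were challenged with 10 µM simvastatin during compound exposure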
FGF22 binding – shifts melting point of recombinant human FGF22 | AID 651658 | recombinant FGF22 thermal shift, SYPRO orange fluorescence; percent of sucrose octasulfate shift, DMSO zero | activity (Tm shift, normalised), % at 9.99 µM | 1.5% of 340,000 active;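 active = mean Tm shift, scaled 0 neutral to 100 positive control, at about 1.3% or above, every replicate too, limit read from the data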
Ecoli rRNA inh – inhibitors of bacterial rRNA selective over humanized ribosomes | E. coli WT GFP vs humanized-ribosome RFP mutants, fluorescence, 24 h; hits give low values; DMSO median 0, no signal -100 | GFP signal change (wild-type ribosome), % (test concentration not listed) | 1.6% of 350,000 active | AID 720706;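 active = significant combined selectivity score with lowered wild-type GFP, culture density cut under 30%, mutant RFP and density less affected; inactive = any of these conditions unmet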
FN deposit inh – fibronectin deposition inhibition. AH1F fibroblasts, Alexa488-fibronectin deposition fluorescence, overnight. inhibition, % at 12.6 µM. 0.086% of 350,000 active;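 active = mean inhibition across replicates of 30% or more, regardless of how many single replicates reach that level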
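Assay system: AH1F fibroblasts assembling fluorescent fibronectin matrix; Amount: 10000 AH1F cells per well; Buffer or medium: DMEM, 2% serum; Probe or stimulus: Alexa488-fibronectin, 24 nM final in well; Doses: single compound dose, delivered by pin transfer; Incubation: 1 h adhesion, overnight exposure; Measured by: fluorescence 485/525 nm; Read-out: fibronectin deposition inhibition.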
E-sel inducer – induces E-selectin expression in human endothelial cells | activation, % at 7.58 µM | 0.37% of 260,000 active | P16581 | AID 686992 | HUVEC E-selectin immunofluorescence imaging; normalized: neutral wells 0, TNF-alpha wells 100;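 active = mean E-selectin-positive cell signal at least 10% of the positive control, reached in at least 60% of replicates, without over 20% cell loss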
Target sequence (P16581 whole entry, looked up): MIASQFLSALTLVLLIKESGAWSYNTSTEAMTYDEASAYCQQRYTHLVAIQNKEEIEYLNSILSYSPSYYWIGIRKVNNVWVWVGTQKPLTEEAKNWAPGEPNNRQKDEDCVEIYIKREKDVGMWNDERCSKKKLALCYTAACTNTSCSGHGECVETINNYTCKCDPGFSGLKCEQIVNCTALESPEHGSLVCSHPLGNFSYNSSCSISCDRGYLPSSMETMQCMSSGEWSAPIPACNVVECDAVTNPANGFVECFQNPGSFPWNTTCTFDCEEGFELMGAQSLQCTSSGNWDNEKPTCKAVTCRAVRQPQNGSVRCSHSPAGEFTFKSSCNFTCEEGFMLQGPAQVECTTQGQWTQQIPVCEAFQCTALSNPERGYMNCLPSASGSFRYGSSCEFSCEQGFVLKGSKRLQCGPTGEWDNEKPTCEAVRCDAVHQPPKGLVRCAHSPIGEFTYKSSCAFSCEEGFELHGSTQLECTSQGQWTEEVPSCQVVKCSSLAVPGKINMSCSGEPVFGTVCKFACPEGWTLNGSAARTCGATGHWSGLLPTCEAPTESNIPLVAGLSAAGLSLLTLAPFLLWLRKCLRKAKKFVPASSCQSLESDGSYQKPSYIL
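Read-out basis: % PE-positive cells; Test system: HUVEC primary endothelial cells; Technique: immunofluorescence imaging; Dosing: single-point compound dose.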
A number is an active result; 0 = inactive; - = no result shown.

SMILES	SIRT5 inh	Statin myotox sup	FGF22 binding	Ecoli rRNA inh	FN deposit inh	E-sel inducer
COc1ccc(C)cc1N(CC(=O)Nc1cccc(N(C)S(C)(=O)=O)c1)S(C)(=O)=O	-	0	-	0	32.3	-
Cc1cc2cc(CNC(=O)Nc3ccc(Cl)c(Cl)c3)ccc2n1C	0	0	0	0	0	141.9
C[C@@H]1CCCCO[C@@H](CN(C)S(=O)(=O)c2ccc(Cl)cc2)[C@H](C)CN([C@H](C)CO)C(=O)c2cc(NC(=O)C3CCCCC3)ccc2O1	0	-	-	0	0	0
CC(C)C(=O)Nc1ccc2c(c1)C(=O)N(C)[C@H]1CC[C@H](CC(=O)NCc3ccccc3F)O[C@H]1CO2	-	0	0	0	0	0
Clc1c(-c2ccccc2)nc2ccccn12	0	0	0	0	0	-
COc1ccccc1NC(=O)CSc1ccc(-c2ccccn2)nn1	0	0	0	0	0	0
CN1C(=O)c2cc(NC(=O)c3ccc(F)c(F)c3)ccc2OC[C@H]2O[C@@H](CC(=O)N3CCOCC3)CC[C@H]21	0	0	0	0	0	0
C[C@@H]1CCCCO[C@H](CN(C)C(=O)NC2CCCCC2)[C@H](C)CN([C@@H](C)CO)C(=O)c2cc(NC(=O)Nc3ccccc3)ccc2O1	0	-	0	0	0	0
COc1cccc(CNC(=S)Nc2cc(C)ccc2C)c1	0	0	0	-26	0	0
CN(CC(=O)Nc1ccccc1Cl)C(=O)CSc1nc2ccccc2s1	0	0	0	-26	0	0
C/C=C/c1ccc([C@@H]2[C@@H](CO)N(C(C)=O)[C@@H]2CN(CC)C(=O)CN(C)C)cc1	0	0	0	0	0	0
O=C1CC(c2ccncc2)c2cc3c(cc2N1)OCCO3 (centres undefined)	-	125.7	-	-	-	-
Cc1noc(C)c1NC(=O)Nc1cccc2c1O[C@H](CN(C)C(=O)Nc1ccc(F)cc1)[C@H](C)CN([C@@H](C)CO)C2=O	-	-	-	0	-	0
CCC(=O)N1[C@H](CO)[C@@H](c2ccccc2)[C@@H]1CN(CC)C(=O)NC1CCCC1	0	0	0	0	-	0
O=C(C[C@H]1CC[C@@H](NC(=O)CCN2CCCCC2)[C@@H](CO)O1)NCc1ccc(Cl)c(Cl)c1	0	0	0	0	0	0
C[C@@H]1CCCCO[C@H](CN(C)C(=O)CCC(F)(F)F)[C@H](C)CN([C@H](C)CO)C(=O)c2cc(NC(=O)CCC(F)(F)F)ccc2O1	0	-	0	0	0	-
COc1cccc(CN(C(=O)/C=C/c2ccc(Cl)cc2)C2CCS(=O)(=O)C2)c1 (centres undefined)	0	-	0	-36	0	0
COCC(=O)Nc1ccc2c(c1)[C@@H]1C[C@H](CC(=O)N3CCc4ccccc4C3)O[C@@H](CO)[C@@H]1O2	0	0	0	0	-	0
CCOc1ccc(OCCSc2nc3ccccc3[nH]2)cc1	0	0	0	-28.4	0	-
C[C@@H]1CN([C@@H](C)CO)C(=O)c2cccc(NC(=O)C3CC3)c2O[C@H]1CN(C)C(=O)Nc1ccc2c(c1)OCO2	0	0	0	0	-	0
COc1cccc(/C=C/C(=O)OCC(=O)NCC2CCCO2)c1 (centres undefined)	-	-	-	-	0	-
C[C@H](CO)N1C[C@H](C)[C@H](CN(C)S(=O)(=O)c2ccc(Cl)cc2)Oc2ccc(NS(=O)(=O)c3ccccc3)cc2CC1=O	-	0	0	0	-	0
COCCNS(=O)(=O)c1ccc2c3c(cccc13)C(=O)N2C	0	0	43.5	0	0	-
COCCNC(=O)c1noc2c1CCc1cc(OC)ccc1-2	-	0	-	-	-	-
C[C@H](CO)N1C[C@H](C)[C@H](CN(C)S(=O)(=O)c2cccs2)Oc2ccc(NC(=O)Cc3cn(C)c4ccccc34)cc2C1=O	0	104.0	0	0	-	-
SMILES	SIRT5 inh	Statin myotox sup	FGF22 binding	Ecoli rRNA inh	FN deposit inh	E-sel inducer
COc1cccc(CNC(=O)COC(=O)c2c(NC(C)=O)sc(C)c2C)c1	0	0	43	0	0	0
COc1ccc(CNc2ncnc3cc(Cl)ccc23)cc1OC	0	-	43.3	0	0	0
COc1cc(/C=N/NC(=O)c2cccc(C(=O)N/N=C/c3ccc(O)c(OC)c3)n2)ccc1O	0	0	0	0	0	0
COCCN(C(=S)Nc1cccc(C)c1C)C(C)c1ccco1 (centres undefined)	0	-	0	0	0	0
CCn1c(=O)cc(OCC(=O)Nc2ccc(OC)c(OC)c2)c2ccccc21	0	-	43	0	0	-
CN1C(=O)c2cc(NS(C)(=O)=O)ccc2OC[C@@H]2O[C@@H](CC(=O)NCc3ccc(-c4ccccc4)cc3)CC[C@@H]21	15	0	0	0	-	0
COCC(=O)N(C)C[C@H]1Oc2ncc(-c3ccccc3F)cc2C(=O)N([C@@H](C)CO)C[C@H]1C	0	0	0	0	0	0
CN(C)C(=O)[C@@H]1[C@@H](CO)[C@@H]2Cn3c(ccc(C4=CCCCC4)c3=O)[C@H]1N2Cc1ccccc1F	0	0	0	0	-	0
CC(C)NC(=O)N[C@@H]1CC[C@@H](CC(=O)NCCCN(C)C)O[C@H]1CO	-	0	-	0	0	0
C[C@H](CO)N1C[C@H](C)[C@H](CN(C)Cc2ccc(C(F)(F)F)cc2)OCCCC[C@H](C)Oc2ccc(NS(=O)(=O)c3ccccc3)cc2C1=O	0	-	-	0	0	0
O=C(Nc1ccc(NC(=O)c2ccco2)nc1)c1ccccn1	-	113	-	-	0	-
COc1ccc(/C=C2\N=C(SC)SC2=O)cc1OC	-	106.5	-	-	-	-
Cc1ccc2nc(N/N=C/c3ccco3)cc(C)c2c1	0	-	0	-20.1	0	-
O=C(/C=C/c1ccc(Br)o1)OCc1nc2ccsc2c(=O)[nH]1	25	0	-	0	-	-
O=C(NNC(=S)Nc1ccc(F)cc1)C1CC1c1ccc(Cl)cc1 (centres undefined)	0	-	0	-52	0	0
CC(C)[C@@H]1COCc2cn(nn2)CC[C@@H](Cc2ccc(Cl)cc2)C(=O)N1	-	-	-	0	0	-
C[C@@H]1CCCCO[C@@H](CN(C)S(=O)(=O)c2cn(C)cn2)[C@H](C)CN([C@@H](C)CO)C(=O)c2cc(NS(=O)(=O)c3ccc(F)cc3)ccc2O1	0	0	0	0	0	0
Cc1ccc(S(=O)(=O)Nc2cccc(Oc3cnccn3)c2)cc1	0	-	0	0	0	-
Cc1cc(C(=O)N2CCN(c3ccc([N+](=O)[O-])cc3)CC2)co1	0	-	0	0	0	0
O=C(Cn1cc2c(n1)CCCCC2)NC1CCN(Cc2ccccc2)CC1	-	0	43	0	0	0
Cc1c(C(=O)N2CCc3ccccc3C2)oc2ccc(S(=O)(=O)N3CCCCCC3)cc12	0	-	0	0	0	0
